Test results reported in ChEMBL document CHEMBL4308847, “Discovery, Structure-Activity Relationship, and Biological Characterization of a Novel Series of 6-((1 H-Pyrazolo[4,3- b]pyridin-3-yl)amino)-benzo[ d]isothiazole-3-carboxamides as Positive Allosteric Modulators of the Metabotropic Glutamate Receptor 4 (mGlu4)” (J Med Chem, 2018).
Activity calls are given as the source filed them. The rule behind the calls is not given here.

How the values were obtained:
[1] = Brain to plasma partition coefficient, Kp of the compound in rat administered as iv cassette dose; format: ADME, organism-based; conditions: brain and plasma, read-out: Kp
Procedure, shortened: (§1)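 Cassette dosing in male Sprague-Dawley rats (~300 g, n = 1 per experiment), with carotid artery and jugular vein catheters. Animals acclimated about one week with food and water ad libitum. Plasma (ng/mL) and brain (ng/g) levels were measured and Kp calculated.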

[2] = molecular target: Metabotropic glutamate receptor 4 (Rattus norvegicus, UniProt P31423); assay: (§2) Positive allosteric modulation of rat mGlu4 receptor expressed in HEK cells co-expressing GIRK1/2 assessed as increase in glutamate-induced thallium flux preincubated for 140 secs followed by glutamate addition and measured after 2.5 mins by FluoZin-2-AM dye based fluorescence assay; format: cell-based
Procedure, shortened: (§3)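 HEK cells co-expressing rat mGlu4 and GIRK1/2 were loaded for 1 h at room temperature with FluoZin-2 AM (330 nM final) in HBSS/20 mM HEPES pH 7.4. Compound was incubated 140 s, then thallium buffer with or without agonist was added. Reading continued for 2.5 min at room temperature. Potency was fitted by four-parameter logistic.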

[3] = Fraction unbound in human plasma after 4 hrs by equilibrium dialysis method; format: ADME, cell-free
[4] = molecular target: Metabotropic glutamate receptor 4 (Rattus norvegicus) (UniProt P31423); assay: as §2, with “assay relative to control” for “assay”; format: cell-based; procedure, shortened: as §3
[5] = Drug uptake in brain of Sprague-Dawley rat model of haloperidol-induced catalepsy at 10 mg/kg, po; format: ADME, organism-based; conditions: in vivo, read-out: Drug uptake
Procedure, shortened: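 Male Sprague-Dawley rats given haloperidol 0.75 mg/kg i.p., then returned to cages for 60 min. Compound 10 mg/kg was dosed orally 30 min before catalepsy testing. Plasma, brain and CSF were then assayed, and free levels reported.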

Cytochrome P450 2D6 = Cytochrome P450 2D6 (Homo sapiens, UniProt P10635); assay: Inhibition of CYP2D6 in human liver microsomes using dextromethorphan as substrate preincubated for 15 mins followed by substrate addition and measured after 8 mins by LC-MS/MS analysis; format: ADME
Cytochrome P450 2D6, sequence (P10635 whole entry): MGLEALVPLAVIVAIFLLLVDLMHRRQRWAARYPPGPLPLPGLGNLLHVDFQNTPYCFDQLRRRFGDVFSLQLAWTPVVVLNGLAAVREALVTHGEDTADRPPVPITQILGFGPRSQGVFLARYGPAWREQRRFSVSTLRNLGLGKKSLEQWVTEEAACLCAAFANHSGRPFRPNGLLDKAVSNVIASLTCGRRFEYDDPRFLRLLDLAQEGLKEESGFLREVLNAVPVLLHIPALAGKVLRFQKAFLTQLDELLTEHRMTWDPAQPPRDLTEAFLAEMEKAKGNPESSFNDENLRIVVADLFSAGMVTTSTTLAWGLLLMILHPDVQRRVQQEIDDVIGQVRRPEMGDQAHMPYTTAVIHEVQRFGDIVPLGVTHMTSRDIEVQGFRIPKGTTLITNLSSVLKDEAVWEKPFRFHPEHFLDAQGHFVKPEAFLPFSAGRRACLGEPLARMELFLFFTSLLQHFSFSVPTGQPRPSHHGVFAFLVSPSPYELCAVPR

Cytochrome P450 1A2 = molecular target: T1, Cytochrome P450 1A2 (Homo sapiens, UniProt P05177); assay: Inhibition of CYP1A2 in human liver microsomes using phenacetin as substrate preincubated for 15 mins followed by substrate addition and measured after 8 mins by LC-MS/MS analysis; format: ADME
T1 sequence (P05177 whole entry): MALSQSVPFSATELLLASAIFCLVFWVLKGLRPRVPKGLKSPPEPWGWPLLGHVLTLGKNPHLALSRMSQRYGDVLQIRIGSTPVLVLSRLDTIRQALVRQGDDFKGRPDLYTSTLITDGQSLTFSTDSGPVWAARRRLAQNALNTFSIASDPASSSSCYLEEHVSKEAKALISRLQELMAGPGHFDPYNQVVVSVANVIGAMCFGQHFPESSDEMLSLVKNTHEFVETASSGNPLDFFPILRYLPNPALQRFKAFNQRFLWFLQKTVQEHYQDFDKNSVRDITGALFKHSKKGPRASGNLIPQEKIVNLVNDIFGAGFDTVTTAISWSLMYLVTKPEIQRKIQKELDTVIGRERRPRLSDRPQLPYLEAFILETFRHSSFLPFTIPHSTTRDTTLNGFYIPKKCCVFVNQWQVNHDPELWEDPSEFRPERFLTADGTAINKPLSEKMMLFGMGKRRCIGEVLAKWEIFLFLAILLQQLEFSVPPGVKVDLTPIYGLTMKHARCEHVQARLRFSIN
Procedure, shortened: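 IC50 for CYP1A2 inhibition determined in human liver microsomes using specific probe substrate-metabolite pairs.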

[6] = Intrinsic clearance in human liver microsomes at 1 uM preincubated for 5 mins followed by NADPH addition measured up to 45 mins by LC-MS/MS analysis; format: ADME, Microsome; conditions: read-out: CLH
Procedure, shortened: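 Intrinsic and predicted hepatic clearance derived from liver microsome incubations.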

[7] = molecular target: Metabotropic glutamate receptor 5 (Rattus norvegicus) (UniProt P31424); assay: Allosteric modulation of rat mGlu5 receptor assessed as change in glutamate-induced calcium mobilization at 10 uM preincubated for 2.5 mins followed by glutamate addition by Fluo-4-AM dye based fluorescence assay; format: functional
Metabotropic glutamate receptor 5 (Rattus norvegicus), sequence (P31424 21-1203 limits assumed): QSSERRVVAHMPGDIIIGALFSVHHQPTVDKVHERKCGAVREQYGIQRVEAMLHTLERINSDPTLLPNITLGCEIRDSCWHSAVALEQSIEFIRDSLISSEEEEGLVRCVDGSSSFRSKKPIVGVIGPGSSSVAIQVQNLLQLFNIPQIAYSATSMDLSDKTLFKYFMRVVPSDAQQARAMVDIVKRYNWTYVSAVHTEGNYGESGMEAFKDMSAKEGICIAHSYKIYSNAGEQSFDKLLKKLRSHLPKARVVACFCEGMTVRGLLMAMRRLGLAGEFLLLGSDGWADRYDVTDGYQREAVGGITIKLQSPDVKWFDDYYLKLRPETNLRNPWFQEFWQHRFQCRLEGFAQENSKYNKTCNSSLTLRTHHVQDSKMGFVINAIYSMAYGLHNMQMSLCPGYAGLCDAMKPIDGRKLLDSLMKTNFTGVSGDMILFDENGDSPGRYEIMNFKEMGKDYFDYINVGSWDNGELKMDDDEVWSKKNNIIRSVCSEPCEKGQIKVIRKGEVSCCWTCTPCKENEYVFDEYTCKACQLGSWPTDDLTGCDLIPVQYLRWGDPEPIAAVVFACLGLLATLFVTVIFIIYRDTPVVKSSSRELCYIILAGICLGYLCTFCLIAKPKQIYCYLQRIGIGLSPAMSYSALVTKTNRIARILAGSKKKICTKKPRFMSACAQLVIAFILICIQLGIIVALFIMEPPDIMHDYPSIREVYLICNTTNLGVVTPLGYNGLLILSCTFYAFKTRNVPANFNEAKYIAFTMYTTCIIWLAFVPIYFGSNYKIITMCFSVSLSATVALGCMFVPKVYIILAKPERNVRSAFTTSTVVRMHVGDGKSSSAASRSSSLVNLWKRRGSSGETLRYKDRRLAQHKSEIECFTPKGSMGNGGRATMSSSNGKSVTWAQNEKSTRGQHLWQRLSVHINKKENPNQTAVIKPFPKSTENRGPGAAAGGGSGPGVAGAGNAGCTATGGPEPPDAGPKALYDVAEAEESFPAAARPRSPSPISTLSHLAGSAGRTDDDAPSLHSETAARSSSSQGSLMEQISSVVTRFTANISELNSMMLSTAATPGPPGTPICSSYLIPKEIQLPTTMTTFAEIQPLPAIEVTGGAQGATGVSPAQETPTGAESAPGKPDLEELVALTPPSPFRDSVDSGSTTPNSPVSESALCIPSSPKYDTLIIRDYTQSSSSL
Procedure, shortened: (§4)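 Human mGlu1 and rat mGlu5 tested by calcium mobilization with a double addition. 10 μM compound was added, then 2.5 min later a full glutamate concentration range. A left shift of more than 2-fold was scored as potentiation. A right shift of more than 2-fold, or a depression of the maximum response by at least 75%, was scored as antagonism.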

[8] = molecular target: Metabotropic glutamate receptor 7 (Rattus norvegicus) (UniProt P35400); assay: Allosteric modulation of rat mGlu7 receptor expressed in HEK cells co-expressing GIRK1/2 assessed as change in glutamate-induced thallium flux preincubated for 2.5 mins followed by glutamate addition by FluoZin-2-AM dye based fluorescence assay; format: cell-based
Metabotropic glutamate receptor 7 (Rattus norvegicus), sequence (P35400 whole entry): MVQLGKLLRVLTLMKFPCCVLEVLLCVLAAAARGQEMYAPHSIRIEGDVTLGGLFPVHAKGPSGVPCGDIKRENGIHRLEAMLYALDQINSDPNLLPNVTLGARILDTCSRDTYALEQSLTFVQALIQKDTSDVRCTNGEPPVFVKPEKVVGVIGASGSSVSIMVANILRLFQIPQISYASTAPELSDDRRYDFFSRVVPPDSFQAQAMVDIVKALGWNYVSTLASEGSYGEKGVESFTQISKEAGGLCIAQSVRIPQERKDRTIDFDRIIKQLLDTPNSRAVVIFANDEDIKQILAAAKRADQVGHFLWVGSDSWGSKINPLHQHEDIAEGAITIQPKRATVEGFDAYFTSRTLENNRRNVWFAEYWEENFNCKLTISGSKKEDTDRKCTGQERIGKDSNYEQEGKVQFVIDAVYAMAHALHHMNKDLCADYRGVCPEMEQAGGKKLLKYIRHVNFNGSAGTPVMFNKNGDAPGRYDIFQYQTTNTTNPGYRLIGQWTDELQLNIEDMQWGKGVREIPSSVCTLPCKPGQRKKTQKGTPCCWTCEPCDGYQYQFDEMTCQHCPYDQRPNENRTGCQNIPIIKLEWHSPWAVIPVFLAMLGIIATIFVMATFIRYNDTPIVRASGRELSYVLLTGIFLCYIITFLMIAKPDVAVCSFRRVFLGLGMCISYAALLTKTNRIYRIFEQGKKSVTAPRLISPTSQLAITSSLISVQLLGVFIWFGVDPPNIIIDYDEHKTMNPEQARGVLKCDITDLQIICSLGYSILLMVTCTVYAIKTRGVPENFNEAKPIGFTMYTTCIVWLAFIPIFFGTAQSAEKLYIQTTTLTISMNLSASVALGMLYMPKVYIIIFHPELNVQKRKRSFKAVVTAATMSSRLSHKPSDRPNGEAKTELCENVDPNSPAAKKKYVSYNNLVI

P-gp = assay: Permeability from apical to basolateral side in MDCK cells harboring P-gp; format: ADME, cell-based, Canis lupus familiaris; conditions: dog, MDCK-MDR1; read-out: permeability
[9] = molecular target: Metabotropic glutamate receptor 3 (Rattus norvegicus) (UniProt P31422); assay: Allosteric modulation of rat mGlu3 receptor expressed in HEK cells co-expressing GIRK1/2 assessed as change in glutamate-induced thallium flux preincubated for 2.5 mins followed by glutamate addition by FluoZin-2-AM dye based fluorescence assay; format: cell-based
Metabotropic glutamate receptor 3 (Rattus norvegicus), sequence (P31422 23-879 limits assumed): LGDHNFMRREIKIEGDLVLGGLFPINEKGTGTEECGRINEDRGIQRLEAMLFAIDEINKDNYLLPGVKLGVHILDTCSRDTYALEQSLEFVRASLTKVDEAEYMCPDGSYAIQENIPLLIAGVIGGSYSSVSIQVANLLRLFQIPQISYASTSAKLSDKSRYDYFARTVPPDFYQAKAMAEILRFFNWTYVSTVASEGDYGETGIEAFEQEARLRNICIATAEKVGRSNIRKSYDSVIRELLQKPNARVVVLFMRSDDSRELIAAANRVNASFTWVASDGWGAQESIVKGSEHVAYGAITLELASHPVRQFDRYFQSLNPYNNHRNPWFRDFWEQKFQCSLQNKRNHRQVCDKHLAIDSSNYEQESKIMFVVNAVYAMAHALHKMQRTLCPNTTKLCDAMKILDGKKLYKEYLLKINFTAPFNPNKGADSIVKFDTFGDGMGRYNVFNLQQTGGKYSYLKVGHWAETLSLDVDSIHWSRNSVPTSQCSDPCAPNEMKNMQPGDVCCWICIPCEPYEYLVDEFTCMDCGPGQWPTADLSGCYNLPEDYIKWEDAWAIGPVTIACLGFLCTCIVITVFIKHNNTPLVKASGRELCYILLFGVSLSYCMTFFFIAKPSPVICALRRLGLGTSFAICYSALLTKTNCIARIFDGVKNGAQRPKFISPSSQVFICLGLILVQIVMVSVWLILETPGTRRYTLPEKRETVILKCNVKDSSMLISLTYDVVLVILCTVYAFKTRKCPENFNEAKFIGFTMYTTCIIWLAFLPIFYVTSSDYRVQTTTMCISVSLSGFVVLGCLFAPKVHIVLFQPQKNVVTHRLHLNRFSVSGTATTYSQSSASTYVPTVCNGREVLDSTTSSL
Procedure, shortened: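 HEK cells expressing GIRK1/2 plus rat mGlu2, mGlu3, mGlu7 or mGlu8, plated at 15,000 cells/well. Thallium flux was read with a double addition: 10 μM compound, then 2.5 min later a full agonist concentration-response. The agonist was glutamate, or L-AP4 for mGlu7. A left shift of more than 2-fold counted as potentiation. A right shift of more than 2-fold, or a ≥75% drop in maximum response, counted as antagonism.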

[10] = Plasma concentration in rat administered as iv cassette dose; format: ADME, organism-based; conditions: in vivo; procedure, shortened: as §1
[11] = Drug uptake in rat brain administered as iv cassette dose; format: ADME, organism-based; conditions: in vivo; procedure, shortened: as §1
[12] = molecular target: Metabotropic glutamate receptor 1 (Homo sapiens) (UniProt Q13255); assay: Allosteric modulation of human mGlu1 receptor assessed as change in glutamate-induced calcium mobilization at 10 uM preincubated for 2.5 mins followed by glutamate addition by Fluo-4-AM dye based fluorescence assay; format: functional; procedure, shortened: as §4
Metabotropic glutamate receptor 1 (Homo sapiens), sequence (Q13255 19-1194 limits assumed): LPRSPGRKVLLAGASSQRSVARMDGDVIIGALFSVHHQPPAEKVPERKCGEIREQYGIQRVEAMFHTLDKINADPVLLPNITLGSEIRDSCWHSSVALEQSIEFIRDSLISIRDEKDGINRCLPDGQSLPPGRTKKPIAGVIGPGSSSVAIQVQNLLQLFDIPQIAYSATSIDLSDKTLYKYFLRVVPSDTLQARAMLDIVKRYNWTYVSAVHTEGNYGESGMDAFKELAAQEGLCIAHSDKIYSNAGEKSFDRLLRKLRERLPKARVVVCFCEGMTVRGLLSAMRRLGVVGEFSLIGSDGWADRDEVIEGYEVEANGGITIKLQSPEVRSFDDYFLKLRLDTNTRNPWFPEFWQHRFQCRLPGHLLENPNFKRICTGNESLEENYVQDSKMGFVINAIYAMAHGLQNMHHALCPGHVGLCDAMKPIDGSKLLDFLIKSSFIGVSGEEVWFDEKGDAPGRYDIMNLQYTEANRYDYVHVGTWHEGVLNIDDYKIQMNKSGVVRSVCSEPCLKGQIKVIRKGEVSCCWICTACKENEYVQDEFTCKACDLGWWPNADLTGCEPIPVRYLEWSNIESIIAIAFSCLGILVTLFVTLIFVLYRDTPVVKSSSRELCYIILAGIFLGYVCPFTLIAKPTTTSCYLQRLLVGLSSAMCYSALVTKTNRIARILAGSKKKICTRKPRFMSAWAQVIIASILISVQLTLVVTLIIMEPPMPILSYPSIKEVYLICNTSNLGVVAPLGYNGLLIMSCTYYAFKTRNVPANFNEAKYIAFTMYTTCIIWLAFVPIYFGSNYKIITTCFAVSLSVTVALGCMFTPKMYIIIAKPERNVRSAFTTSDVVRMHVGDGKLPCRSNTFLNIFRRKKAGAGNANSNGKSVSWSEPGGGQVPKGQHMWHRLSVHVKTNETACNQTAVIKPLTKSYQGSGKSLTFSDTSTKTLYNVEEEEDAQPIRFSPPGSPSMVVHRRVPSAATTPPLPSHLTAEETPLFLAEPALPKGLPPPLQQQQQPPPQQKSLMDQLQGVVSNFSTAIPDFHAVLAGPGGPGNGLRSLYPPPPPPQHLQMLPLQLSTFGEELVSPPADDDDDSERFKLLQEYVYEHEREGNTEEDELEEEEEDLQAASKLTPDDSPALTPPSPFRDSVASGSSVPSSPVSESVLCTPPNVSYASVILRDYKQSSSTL

[13] = molecular target: Metabotropic glutamate receptor 4 (Homo sapiens, UniProt Q14833); assay: Positive allosteric modulation of human mGlu4 receptor expressed in CHO cells co-expressing Gqi5 assessed as increase in glutamate-induced calcium mobilization preincubated for 142 secs followed by EC20 glutamate addition and measured after 147 secs by Fluo-4-AM dye based fluorescence assay relative to control; format: functional, cell-based
Procedure, shortened: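 CHO cells expressing human mGlu4 and Gqi5, plated at 30,000 cells/well and grown overnight at 37 °C, 5% CO2. Cells were loaded with 1 μM Fluo-4 AM for 45 min at 37 °C in HBSS/20 mM HEPES/2.5 mM probenecid. Compounds were run as 10-point, 1:3 dilution series. After 142 s, EC20 glutamate was added; 147 s later, EC80 glutamate. Fluorescence was normalized to the maximal glutamate response. EC50 and %Glu Max were fitted by four-parameter logistic, with maximum normalized to PHCCC.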

[14] = MRT in rat administered as iv cassette dose; format: ADME, organism-based; conditions: in vivo
Procedure, shortened: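 IV cassette in male Sprague-Dawley rats (~300 g, n = 1 per experiment), cannulated in carotid artery and jugular vein and acclimated about one week. Plasma clearance, Vss, t1/2 and MRT were derived.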

Kp [1]: 0.4 | EC50 [2]: 0.0827 µM | fraction unbound at 4 h [3]: 0.024 | %max [4]: 76.8% | IC50 (Cytochrome P450 2D6): > 30 µM | IC50 (Cytochrome P450 1A2): > 30 µM | CLint scaled at 1 µM [6]: 19 mL/min/kg | Activity [7]: inactive | Activity [8]: inactive | Papp A→B (P-gp): 2.9 ×10⁻⁶ cm/s | Activity [9]: inactive | Cp [10]: 284 ng/mL | Drug uptake [11]: 107 ng/g | Activity [12]: inactive | %max [13]: 50.5% | MRT [14]: 8.5 h
SMILES: O=C(NC1CC(F)(F)C1)c1nsc2cc(Nc3n[nH]c4cccnc34)ccc12
concentration [5]: 252 nM
